Source: PubChem BioAssay (several laboratories)
ZTA DNA inh: ZTA (EBV) inhibition in EBNA-1 counter-screen; 320,000 tested, 0.15% active; P03206; ZTA-DNA binding, fluorescence polarization; inhibition, % at 11 µM; in the data active = inhibition above about 33%
NS3 helicase inh: inhibitors of HCV NS3 helicase, primary screen, biochemical, Cy5 molecular beacon fluorescence. NS3 helicase DNA unwinding. inhibition, % at 10.9 µM. 290,000 tested, 0.56% active;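 active = inhibition above the mean of all tested compounds plus 3 SD, set per campaign, cut at about 35% in these data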;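 also: 0% = DMSO wells and 100% = thioflavine S control wells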
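Assay system – hepatitis C virus NS3 helicase domain fragment enzyme · Buffer or medium – MOPS pH 6.5, MgCl2, DTT, Tween20, BSA · Reagent – Cy5/quencher beacon DNA duplex and ATP to start · Compound – single 10.9 µM dose · Timing – 1 h at 25 °C · Technique – Cy5 beacon fluorescence read at start and 1 h · Measure – % inhibition of unwinding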
EBV gp42 block: Epstein-Barr virus gp42 inhibitors, primary screen, biochemical, uHTS, fluorescence polarization; 220,000 tested, 0.42% active; inhibition, % (tested at 21.74 µM); Fluorescence polarization binding assay, mP read-out; in the data active = inhibition above about 50%
Target sequence (Q1HVG2 whole entry, looked up): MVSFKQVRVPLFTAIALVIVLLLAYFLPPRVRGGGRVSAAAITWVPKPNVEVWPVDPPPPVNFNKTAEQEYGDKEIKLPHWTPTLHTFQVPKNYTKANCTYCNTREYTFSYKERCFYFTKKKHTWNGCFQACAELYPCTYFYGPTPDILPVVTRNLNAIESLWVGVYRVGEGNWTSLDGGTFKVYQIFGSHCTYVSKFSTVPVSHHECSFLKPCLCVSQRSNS
EBNA-1 inh: EBNA-1 DNA-binding inhibitors, primary screen, biochemical, fluorescence polarization; AID 1950, 2009; 300,000 tested, 0.34% active; inhibition, % at 14.8 µM; in the data active = inhibition above about 28%
GPR7 antag: GPR7 receptor antagonists, primary screen, cell-based, fluorescence, single concentration | 290,000 tested, 1.1% active | AID 1861, 2009 | GPR7-expressing cells, fluorescence antagonist assay | inhibition, % at 4.4 µM | Neuropeptides B/W receptor type 1 (Homo sapiens), P48145; in the data active = inhibition above about 16%, passing the limit was not always enough;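 also: cells stimulated with the agonist NPW; 0% = agonist with vehicle and 100% = vehicle without agonist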
core dimer inh: inhibitors of HCV core protein dimerization, primary screen, biochemical, TR-FRET, high-throughput; inhibition, % at 5 µM; TR-FRET GST/Flag-core106 dimerization, 1536-well; 300,000 tested, 0.33% active;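 active = inhibition above the mean of all tested compounds plus 3 SD, set per screening campaign, cut at about 45% in these data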
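Assay system: Tagged HCV core106 pair (GST and Flag) | Buffer or medium: KF-containing HEPES buffer, pH 7.45, DTT, CHAPS, BSA | Also added: Eu donor and XL665 acceptor anti-tag antibodies | Dosing: One concentration, 5 µM, in 0.5% DMSO | Timing: 4 h at 22.5 °C | Technique: TR-FRET 671 and 617 nm emission | Repeats: Singlicate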
An asterisk follows results filed as active; nt = no result given. The list is not random: actives were taken first. Their share in the collection is about 2.3%.

SMILES	ZTA DNA inh	NS3 helicase inh	EBV gp42 block	EBNA-1 inh	GPR7 antag	core dimer inh
C#CCOCCOCCOCCNc1nc(N2CCN(C(=O)CCCCCCCCCCNC(=O)[C@H]([C@@H](C)CC)n3cc(CCCCN=C(N)N)nn3)CC2)nc(N2CCN(C(=O)CCCCCCCCCCNC(=O)[C@H]([C@@H](C)CC)n3cc(CCCCN=C(N)N)nn3)CC2)n1	147*	nt	nt	-2	nt	16
Cc1ccc2nc(-c3ccc(SCC(=O)Nc4nnc(C)s4)nc3)[nH]c2c1	0	-26	-24	19	6	-1
CCC(C)[C@H](NS(=O)(=O)c1ccc(C)cc1)C(=O)N1CCC(C(=O)N2CCC(C(N)=O)CC2)CC1 (some centres undefined)	3	13	nt	-6	-6	0
NC(=S)N/N=C/c1coc2ccc(Cl)cc2c1=O	-4	-12	21	-3	-11	8
CCCCNC(=S)N1CCN(c2ccc(C(C)=O)cc2)CC1	-5	2	-9	-17	19*	2
COc1ccc(NC(=O)CN(C)C(=O)c2oc3ccccc3c2C)cc1	2	3	5	2	1	0
COc1ccc(CC(=O)N/N=C(\C)CC(=O)NCc2ccco2)cc1OC	-5	0	-17	-8	1	-6
CN1CCCc2cc3c(C(F)(F)F)cc(=O)oc3nc21	-1	-6	132*	-6	-7	2
CN(C)CC1CCCCC1OC(=O)/C=C/c1ccc(Cl)cc1Cl (centres undefined)	4	-25	-23	0	1	-1
O=[N+]([O-])c1ccc2nc(-c3ccc(Cl)cc3)[nH]c2c1	-7	2	10	6	24*	3
COc1ccc2oc(=O)c(/C(C)=N/Nc3nc(-c4cc(C)ccc4C)cs3)cc2c1	-1	7	-22	4	4	56*
CC1Cc2ccccc2N1C(=O)c1cccnc1 (centres undefined)	-9	11	5	14	-8	-3
O=C(OCc1ccco1)c1ccc(S(=O)(=O)N2CCCCC2)cc1	14	16	-7	-2	-6	80*
Cc1ccc(C(=O)Nn2c(C)nc3ccccc3c2=O)cc1C	-2	3	nt	14	-16	3
CCOc1ccc(NC(=O)c2ccc(NC(=O)CSc3nc4ccccc4c(=O)[nH]3)cc2)cc1	-3	-7	-18	6	-2	23
NS(=O)(=O)c1ccc(N/N=C/c2ccc(O)cc2O)c([N+](=O)[O-])c1	-6	-12	7	0	1	-23
O=C(Nc1ccccc1)c1nccn1Cc1ccc(F)cc1	4	1	2	-2	-5	1
O=C(Nc1cnn(Cc2ccc(F)cc2)c1)c1cnccn1	11	6	7	8	17*	-1
CC(=O)/C(=N/Nc1ccccc1)Sc1nnc(C(O)c2ccccc2)n1-c1ccccc1 (centres undefined)	12	13	-1	5	24*	10
O=C(NC(=S)Nc1ccc(NC(=O)c2cccs2)cc1)c1cc2ccccc2o1	26	-6	-6	69*	-3	23
Cc1csc(NC(=O)CCc2nc3ccccc3s2)n1	-3	1	-14	-1	-15	55*
O=C(C1CCCN(CCCc2ccccc2)C1)N1CCCCCC1 (centres undefined)	10	-7	-9	7	-2	-3
CCOC(=O)c1ccc(-c2c(-c3ccc4c(c3)OCO4)noc2C)cc1F	8	0	nt	-2	-4	-15
COc1ccc(OC)c(N2C(=O)[C@@H]3C(c4ccccc4Cl)=NO[C@@H]3C2=O)c1	-4	14	0	9	-5	77*
Cc1ccc2c(c1)c1c(n2CC(O)CN2CCCCCC2)CCCC1 (centres undefined)	-17	-91	nt	-13	27	-4
COC(=O)c1cc2c(-c3ccccc3)c(C)c3ccccn3c-2c1C(=O)OC	-7	-3	65*	9	-11	32
Cc1cc(C(c2ccc(O)cc2)c2cc(C)c(O)cc2C)c(C)cc1O	-14	-2	nt	5	58*	-2
CCOc1cc(C(=O)OCC(=O)NCc2ccco2)cc(OCC)c1OCC	11	25	-27	-2	-15	52*
